From PubChem
A selection: hits, their analogues and other compounds. The true share with any hit is near 1.6%.
MBD2 inh – blocks human MBD2 binding to methylated DNA | TR-FRET, MBD2 binding to methylated oligonucleotide | inhibition, % at 4.4 µM | actives 0.31% (n = 370,000) | AID 686964; in the data active means inhibition above about 13%
Target sequence (Q9UBB5 whole entry, looked up): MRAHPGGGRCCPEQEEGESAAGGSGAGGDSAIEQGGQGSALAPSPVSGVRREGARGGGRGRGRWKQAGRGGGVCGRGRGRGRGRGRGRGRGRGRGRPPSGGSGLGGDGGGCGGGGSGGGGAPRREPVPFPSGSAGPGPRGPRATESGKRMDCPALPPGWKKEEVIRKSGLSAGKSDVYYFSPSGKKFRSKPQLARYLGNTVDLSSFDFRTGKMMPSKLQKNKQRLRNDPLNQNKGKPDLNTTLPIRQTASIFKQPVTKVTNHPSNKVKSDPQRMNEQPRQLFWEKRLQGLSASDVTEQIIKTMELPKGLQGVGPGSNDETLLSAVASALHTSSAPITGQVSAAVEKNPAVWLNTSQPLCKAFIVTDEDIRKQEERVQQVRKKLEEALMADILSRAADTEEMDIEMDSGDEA
UHRF1 binding – human UHRF1 methylated DNA binding inhibitors; actives 0.75% (n = 370,000); UHRF1 binding to methylated oligo, TR-FRET; AID 687016; inhibition, % at 4.4 µM; in the data active means inhibition above about 21%;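 further: UHRF1 SRA domain binding a hemimethylated CpG hairpin DNA probe; 0% = median of test compound wells and 100% = reference inhibitor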
LEDGF integ inh – blocks HIV-1 LEDGF/p75-dependent DNA integration. inhibition, % at 3.7 µM. actives 0.64% (n = 370,000). TR-FRET IN-LEDGF/p75 DNA integration, Eu/Cy5;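 active means inhibition above the screen-wide mean plus 3 SD, cut at about 13% in these data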;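 further: signal is the Cy5 over europium emission ratio at 671 and 618 nm; 0% = plate median of compound wells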
TDP2 inh – TDP2 (human) inhibition, absorbance primary screen; inhibition, % at 12.8 µM; O95551; actives 0.34% (n = 370,000); recombinant TDP2, T5PNP hydrolysis, p-nitrophenol absorbance 415 nm;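 active means inhibition above the mean of all tested compounds plus 3 SD, set per campaign, cut at about 25% in these data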;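 further: 0% = DMSO with enzyme and 100% = buffer with substrate but no TDP2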
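Test system: Human TDP2 enzyme | Reagent: 5 mM T5PNP | Compound dosing: 12.8 µM single point, 1% DMSO | Incubation: Enzyme reaction with compound for 2 h at 37 °C | Technique: p-Nitrophenol epi absorbance | Read-out: % inhibition relative to enzyme-containing and enzyme-free wells | Benchmarks: High control without enzyme, low control DMSO plus TDP2 | Replicates: Singlicate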
IN multimer act – activates HIV-1 integrase multimerization in LEDGF counter-screen; shares compounds with LEDGF integ inh; TR-FRET HIV-1 integrase multimerization, biochemical; activation, % at 7.7 µM; actives 17% (n = 2,000); in the data active means activation above about 8.9%
TRFRET interf – TR-FRET optical interference, LEDGF/p75 integration counter-screen; shares compounds with LEDGF integ inh; 2,000 tested, under 10 active; TR-FRET optical interference counterscreen, HIV-1 IN multimerization; inhibition, % at 7.7 µM;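 active means inhibition above the mean over all tested compounds plus 3 SD, which no compound reached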;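 further: 0% = integrase with antibodies and DMSO and 100% = antibodies without integrase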
IN-LEDGF confirm – confirmation of HIV-1 LEDGF/p75-dependent integration inhibitors. shares compounds with LEDGF integ inh. TR-FRET LEDGF/p75-dependent HIV-1 integration, biochemical. inhibition, % at 3.7 µM. actives 36% (n = 2,000); in the data active means inhibition above about 14%
Numbers without * were called inactive.

For O=C(Cc1ccc(S(=O)(=O)N2CCOCC2)s1)NCC(=O)Nc1ccccc1Br the results were MBD2 inh 7, UHRF1 binding 4, LEDGF integ inh -2 and TDP2 inh -4.
`C=CCN1C(=O)[C@@H](CC(=O)N2CCC(c3ccccc3)CC2)[C@]2(C(=O)OCC)CCCCC/C=C/12` gave MBD2 inh 1, UHRF1 binding 1, LEDGF integ inh -2 and TDP2 inh 5.
CCc1ccc(OC(=O)/C=C/c2ccco2)cc1 was read as MBD2 inh -2, UHRF1 binding 13, LEDGF integ inh 15*, TDP2 inh -2, IN multimer act 1, TRFRET interf -7 and IN-LEDGF confirm 2.
Cc1ccc(CSc2ccc3nnc(-c4cccnc4)n3n2)cc1 was read as MBD2 inh 2, UHRF1 binding 1, LEDGF integ inh 14*, TDP2 inh 6, IN multimer act 0, TRFRET interf 0 and IN-LEDGF confirm 6.
`C=CCn1c2ccccc2c(=O)c2cc(C#Cc3cc(OC)cc(OC)c3)ccc21` gave MBD2 inh -3, UHRF1 binding -3, LEDGF integ inh -1 and TDP2 inh 6.
c1cn2cc(-c3ccc(CN4CCOCC4)cc3)ccc2n1 was read as MBD2 inh -4, UHRF1 binding 0, LEDGF integ inh 89*, TDP2 inh 2, IN multimer act 1, TRFRET interf -4 and IN-LEDGF confirm -1.
CCOC(=O)[C@]12CCCC=C1N(CCc1ccc(Cl)cc1)C(=O)[C@@H]2CC(=O)NCCC(C)C was read as MBD2 inh -7, UHRF1 binding 0, LEDGF integ inh 1 and TDP2 inh 9.
For C/C(C=Nn1c(-c2ccc(F)cc2)n[nH]c1=S)=C/c1ccco1 the results were MBD2 inh -2, UHRF1 binding -2, LEDGF integ inh 15*, TDP2 inh -5, IN multimer act 0, TRFRET interf 1 and IN-LEDGF confirm 9.
Screening COc1ccccc1N1C(=N)S/C(=C\c2ccc(-c3ccccc3C(=O)O)o2)C1=O returned MBD2 inh -2, UHRF1 binding 2, LEDGF integ inh 0 and TDP2 inh 11.
O=[N+]([O-])c1ccc(N/N=C/c2ccc(O)c(O)c2O)c(S(=O)(=O)N2CCOCC2)c1 was read as MBD2 inh -9, UHRF1 binding -2, LEDGF integ inh 50*, TDP2 inh -8, IN multimer act 3, TRFRET interf -17 and IN-LEDGF confirm 36*.
Screening COC(=O)[C@]12C[C@H](CC(=O)N3CCN(C(=O)C4CC4)CC3)C(=O)N(Cc3ccc(Cl)cc3Cl)C1=C[C@H](COCc1ccccc1)O[C@@H]2C returned MBD2 inh 4, UHRF1 binding 0, LEDGF integ inh -2 and TDP2 inh -7.
Screening O=C(CSc1nnc(CNC(=O)c2cccc(C(F)(F)F)c2)o1)NC1CCCC1 returned MBD2 inh -7, UHRF1 binding 1, LEDGF integ inh 45*, TDP2 inh 1, IN multimer act 0, TRFRET interf 1 and IN-LEDGF confirm -1.
CC(=O)N(C)c1ccc(N=Cc2cc3c(cc2[N+](=O)[O-])OCO3)cc1 was read as MBD2 inh -7, UHRF1 binding 3, LEDGF integ inh 43*, TDP2 inh 37*, IN multimer act 7, TRFRET interf -33 and IN-LEDGF confirm 51*.
Oc1ccc(-c2csc(Nc3ncccn3)n2)cc1O was read as MBD2 inh 2, UHRF1 binding 9, LEDGF integ inh 17*, TDP2 inh -1, IN multimer act 27*, TRFRET interf -134 and IN-LEDGF confirm 6.
`C[C@H]1[C@@H](OC(=O)Nc2ccc(Br)cc2)CC[C@@]23CCCN2C(=O)CCC[C@@H]13` gave MBD2 inh 3, UHRF1 binding -2, LEDGF integ inh 0 and TDP2 inh -7.
COC(=O)[C@@H]1N=C(c2ccc(OC)cc2)O[C@]12C(=O)N(Cc1cn(Cc3ccccc3)nn1)c1cccc(Cl)c12 was read as MBD2 inh 10, UHRF1 binding 17, LEDGF integ inh 2 and TDP2 inh -5.
`CN(c1ccc(NC(=O)CCc2cn(Cc3ccc(Br)cc3)c3ccccc23)cc1)c1ccccn1` gave MBD2 inh 2, UHRF1 binding 2, LEDGF integ inh 0 and TDP2 inh -1.
Screening Cc1cnc(C=NNC(N)=S)c2cccc(N)c12 returned MBD2 inh -4, UHRF1 binding 11, LEDGF integ inh 17*, TDP2 inh 15, IN multimer act 20*, TRFRET interf -99 and IN-LEDGF confirm 61*.
O=[N+]([O-])c1cc(Br)c(O)c(C=Nc2ccc(N3CCOCC3)cc2)c1 was read as MBD2 inh -5, UHRF1 binding 0, LEDGF integ inh 26*, TDP2 inh 21, IN multimer act 8.9*, TRFRET interf -32 and IN-LEDGF confirm 15*.
O=C(NCc1ccco1)c1c2c(nc3ccccc13)CCC2 was read as MBD2 inh 8, UHRF1 binding 18, LEDGF integ inh 28*, TDP2 inh 13, IN multimer act 4, TRFRET interf -18 and IN-LEDGF confirm 24*.
CCOc1ccc(Nc2ccc(N)c(S(=O)(=O)O)c2)cc1 was read as MBD2 inh 0, UHRF1 binding 17, LEDGF integ inh 38*, TDP2 inh -5, IN multimer act 14*, TRFRET interf -69 and IN-LEDGF confirm 19*.
For CC(C)CC(C(=O)Nc1oc(-c2ccco2)c(-c2ccco2)c1C#N)N1C(=O)c2ccccc2C1=O (stereo not drawn) the results were MBD2 inh 4, UHRF1 binding -1, LEDGF integ inh 17*, TDP2 inh 1, IN multimer act 2, TRFRET interf -9 and IN-LEDGF confirm 9.
`O=C(NCCCN1CCCC1=O)c1cc2nc(-c3ccco3)cc(C(F)(F)F)n2n1` gave MBD2 inh -2, UHRF1 binding -2, LEDGF integ inh 20*, TDP2 inh -7, IN multimer act -1, TRFRET interf 3 and IN-LEDGF confirm 6.
`S=C(NCc1ccco1)NCc1ccco1` gave MBD2 inh 3, UHRF1 binding 27*, LEDGF integ inh 34*, TDP2 inh 6, IN multimer act 6, TRFRET interf -20 and IN-LEDGF confirm 3.
CNCc1ccccc1Sc1ccc(O)c(O)c1 was read as MBD2 inh 12, UHRF1 binding 17, LEDGF integ inh 14*, TDP2 inh -1, IN multimer act 3, TRFRET interf -13 and IN-LEDGF confirm 10.
Cc1nc2sc(C(c3ccco3)N3CCc4ccccc4C3)c(O)n2n1 (stereo not drawn) was read as MBD2 inh -3, UHRF1 binding 8, LEDGF integ inh 21*, TDP2 inh -4, IN multimer act 0, TRFRET interf 1 and IN-LEDGF confirm 11.
